# Assay results published in ChEMBL document CHEMBL1821655, “Identification of SQ609 as a lead compound from a library of dipiperidines” (Bioorg Med Chem Lett, 2011).
# The source made the active and inactive calls. The rule behind the calls is not given here.
# Assays:
# [1] = test system: Mycobacterium tuberculosis; test: Antimycobacterial activity against Mycobacterium tuberculosis H37Rv ATCC 25618 after 10 to 14 days by microplate alamar blue assay; assay type: functional
# [2] = test system: Mycobacterium tuberculosis; test: Antimycobacterial activity against recombinant strain Mycobacterium tuberculosis Rv0341 by firefly luciferase reporter gene assay; assay type: functional, organism-based
# Method in brief: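 Recombinant Mtb carrying a promoter fused to firefly luciferase, which is activated and produces light when cell wall biosynthesis is inhibited. High-throughput luminescence read-out.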
# [3] = test system: Mycobacterium tuberculosis; test: Antimycobacterial activity against Mycobacterium tuberculosis pSMT1 infected in mouse J774A.1 ATCC TIB-67 cells assessed as viable bacterial count at 0.125 ug/ml for 4 days followed by 3 days incubation in drug-free medium by luciferase reporter gene assay; assay type: functional
# Method in brief: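 Mtb-infected J774A.1 mouse macrophages exposed to drug for 4 days, then medium replaced with drug-free medium and cultures incubated 3 more days. Triplicate wells lysed on day 0 and day 7 and viable bacteria measured as relative light units. Isoniazid control at 0.125 μg/ml.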
# [4] = test system: Mycobacterium tuberculosis; test: Antimycobacterial activity against Mycobacterium tuberculosis H37Rv infected in C3H/HeNCrlBR mouse assessed as prevention of body weight loss at 10 mg/kg, po administered 7 days after infection for 2 weeks measured after 10 to 15 days relative to control; assay type: functional, organism-based; set-up: dose 10 mg/kg
# Method in brief: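 Treatment began 7 days after infection: oral gavage once daily at 10 mg/kg for 2 wk. Body weights tracked from day 0 through day 21 and compared with uninfected mice and infected placebo-treated mice. Mortality was followed after therapy ended.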
# [5] = test system: Mycobacterium tuberculosis; test: Antimycobacterial activity against Mycobacterium tuberculosis pSMT1 infected in mouse J774A.1 ATCC TIB-67 cells assessed as viable bacterial count at 4 ug/ml for 4 days followed by 3 days incubation in drug-free medium by luciferase reporter gene assay; assay type: functional
# [6] = test system: Mycobacterium tuberculosis; test: Antimycobacterial activity against Mycobacterium tuberculosis pSMT1 infected in mouse J774A.1 ATCC TIB-67 cells assessed as inhibition of intracellular bacterial growth at MIC for 4 days followed by 3 days incubation in drug-free medium by luciferase reporter gene assay; assay type: functional
# [7] = test system: J774.A1; test: Cytotoxicity against mouse J774A1 cells assessed as cell aggregation at 4 ug/ml; assay type: cell-based
smiles,measurement,setting,value
c1ccc(CC2CCN(CC3CCN(CC45CC6CC(CC(C6)C4)C5)CC3)CC2)cc1,MIC,[1],10 µg/mL
c1ccc(CC2CCN(CC3CCN(CCC45CC6CC(CC(C6)C4)C5)CC3)CC2)cc1,MIC,[1],5 µg/mL
CCC(CN1CCC(CN2CCC(O)CC2)CC1)c1ccccc1 (stereo not drawn),MIC,[1],8 µg/mL
OC1CCN(CC2CCN(CC3CCCCCC3)CC2)CC1,MIC,[1],14 µg/mL
CC(C)=CCC/C(C)=C/CN1CCC(CN2CCC(Cc3ccccc3)CC2)CC1,MIC,[1],20 µg/mL
OCC1CCCN(CC2CCN(CC(c3ccccc3)c3ccccc3)CC2)C1 (stereo not drawn),MIC,[1],40 µg/mL
OC1CCN(CC2CCN(CCC34CC5CC(CC(C5)C3)C4)CC2)CC1,MIC,[1],15 µg/mL
OC1CCN(CC2CCN(C3C4CC5CC(C4)CC3C5)CC2)CC1 (stereo not drawn),Activity,[2],Active
same,Activity,[1],Active
NNC(=O)c1ccncc1 [ISONIAZID],Activity,[3],4 RLU
OC1CCN(CC2CCN(CC34CC5CC(CC(C5)C3)C4)CC2)CC1,Activity,[4],Active
same,Activity,[5],354 RLU
same,Activity,[2],Active
same,inhibition (INH),[6],>90%
same,Activity,[1],Active
same,MIC,[1],4 µg/mL
c1ccc(CC2CCN(CC3CCN(CC(c4ccccc4)c4ccccc4)CC3)CC2)cc1,MIC,[1],11 µg/mL
OC1CCN(CC2CCN(CC(c3ccccc3)c3ccccc3)CC2)CC1,Activity,[4],Active
same,Activity,[2],Active
same,Activity,[7],Toxic
same,Activity,[1],Active
same,MIC,[1],4 µg/mL
OC1CCN(CC2CCN(CCOc3ccccc3)CC2)CC1,MIC,[1],8 µg/mL
